Published values of several laboratories.
Target: Fibroblast growth factor receptor 2 (FGFR2, Homo sapiens, UniProt P21802)

O=C(O)c1cc(-c2ccc(C3CCNCC3)cc2)c2ccc(-c3ccc(C(F)(F)F)cc3)cc2c1
remaining binding (cell-free assay, competition with immobilised ligand; 1 µM): 100%

C=CC(=O)N1CCC(C(=O)NCC(=O)N2CCN(c3nc(-c4cnc(N)nc4C(F)F)nc(N4CCOCC4)n3)CC2)CC1
remaining binding (binding, competition with immobilised ligand; 1 µM): 89%

COc1ccnn2ncc(-c3ccnc(N(C)C)n3)c12
remaining binding (binding; 1 µM): 100%

COc1ccc2cc(OCC3(C(=O)O)CN(C(=O)c4ccc(F)cc4)C3)ccc2c1
remaining binding (cell-free assay, competition with immobilised ligand; 1 µM): 100%

F[C@@H]1CCN(c2nccc(-c3cnn4ncccc34)n2)C1
remaining binding (binding; 1 µM): 100%

O=C(c1ccc(Nc2ncc(Cl)c(-c3cc4ccccc4s3)n2)cc1)N1CCC(N2CCCC2)CC1
remaining binding (binding, competition with immobilised ligand; 1 µM): 33%

Cc1cnn2ncc(-c3ccnc(N(C)C)n3)c2c1
remaining binding (binding; 1 µM): 98%

O=C(O)[C@H]1[C@H](Cn2nnc3ccccc3c2=O)CC[C@@H]1C(=O)c1ccc(OCCC2CCOCC2)cc1
remaining binding (cell-free assay, competition with immobilised ligand; 1 µM): 100%

N[C@H]1CCN(c2nccc(-c3cnn4ncccc34)n2)C1
remaining binding (binding; 1 µM): 92%

C[C@@H]1CN(c2ccc3ncc(-c4ccc5[nH]nc(C6CC6)c5c4)n3n2)C[C@H](C)O1
remaining binding (binding, competition with immobilised ligand; 50 nM): 100%

CC1CCCN1c1nccc(-c2cnn3ncccc23)n1 (stereo not shown)
remaining binding (binding; 1 µM): 100%

O=C(NCC1CCOCC1)c1n[nH]cc1NC(=O)c1c(F)cccc1F
remaining binding (binding, competition with immobilised ligand; 1 µM): 100%

Cc1cnc(Nc2ccc(C(=O)N3CCC(N4CCCC4)CC3)cc2)nc1-c1cc2ccccc2s1
remaining binding (binding, competition with immobilised ligand; 1 µM): 14%

C[C@H]1CCN(c2nccc(-c3cnn4ncccc34)n2)C1
remaining binding (binding; 1 µM): 100%

CCCOc1ccc([C@@H]2[C@@H](C(=O)O)[C@H](c3ccc4c(c3)OCO4)CN2CC(=O)Nc2c(CC)cccc2CC)cc1
remaining binding (cell-free assay, competition with immobilised ligand; 1 µM): 100%

CNC(=O)[C@@H]1CC[C@@H](n2c(-c3ccc4cnccc4c3)nc3ccc(C(=O)NCc4cccc(C(N)=O)c4)cc32)C1
remaining binding (binding, competition with immobilised ligand; 1 µM): 96%

C[C@@H](c1ccc(-n2cnc3c(N)ncnc32)cc1)N1CCc2nn(C)c(Cc3ccccc3)c2C1=O
remaining binding (binding, competition with immobilised ligand; 0.1 µM): 72%

Cc1c(C(=O)O)cc(-c2ccc(C3CCNCC3)cc2)c2ccc(-c3ccc(C(F)(F)F)cc3)cc12
remaining binding (cell-free assay, competition with immobilised ligand; 1 µM): 100%

N#Cc1ccccc1CSc1nnc2c(n1)[nH]c1ccccc12
remaining binding (binding, competition with immobilised ligand; 10 µM): 91%

O=C(c1ccc(Nc2ncc(Cl)c(-c3ccc(Cl)s3)n2)cc1)N1CCC(N2CCCC2)CC1
remaining binding (binding, competition with immobilised ligand; 1 µM): 4.4%

Nc1ncc2c(n1)-c1c([nH]c3ccc(C#CC4CC4)cc13)CCCC2
remaining binding (binding, competition with immobilised ligand; 1 µM): 99%

C[C@H](c1ccc(F)cc1)N(Cc1cccc(C(=O)O)c1)C(=O)c1cnc2ccccc2c1
remaining binding (cell-free assay, competition with immobilised ligand; 1 µM): 74%

COc1cnc(Nc2cccc(S(N)(=O)=O)c2)nc1N1CCN(c2ccccc2)C(=O)C1
remaining binding (binding, competition with immobilised ligand; 1 µM): 90%

CN(C)c1ncc(F)c(-c2cnn3ncccc23)n1
remaining binding (binding; 1 µM): 100%

Cc1nccc(COC(=O)N2C[C@@H]3[C@@H](CNC(=O)c4ccc5[nH]nnc5c4)[C@@H]3C2)n1
remaining binding (cell-free assay, competition with immobilised ligand; 1 µM): 78%
